The term EC50 denotes the midpoint of the concentration-response curve. The Ki is the equilibrium dissociation constant of an inhibitor or competing ligand from its target. A low value points to higher affinity.

Assay [1] has as its target T1, Urotensin-2 receptor (Rattus norvegicus) (UniProt P49684).
T1 sequence (whole entry): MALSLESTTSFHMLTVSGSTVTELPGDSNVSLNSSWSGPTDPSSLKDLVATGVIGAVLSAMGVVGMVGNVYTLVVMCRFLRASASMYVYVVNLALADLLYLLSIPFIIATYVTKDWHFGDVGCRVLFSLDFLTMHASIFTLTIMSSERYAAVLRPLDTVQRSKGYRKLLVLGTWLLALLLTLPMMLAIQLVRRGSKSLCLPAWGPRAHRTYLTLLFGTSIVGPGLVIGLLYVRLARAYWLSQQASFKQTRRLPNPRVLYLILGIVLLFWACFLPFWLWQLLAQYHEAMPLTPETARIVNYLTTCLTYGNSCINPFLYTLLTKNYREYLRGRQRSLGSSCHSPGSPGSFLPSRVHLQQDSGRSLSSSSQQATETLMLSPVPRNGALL
Briefly: Agonist activity at urotensin 2 receptor in Sprague-Dawley rat thoracic aortic ring assessed as induction of contraction at 10 uM relative to KCl-induced contraction. The procedure, abridged:
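Male Sprague-Dawley rats, 250-300 g. Aortic rings were held in a 5-mL organ bath of oxygenated Krebs-Henseleit buffer. Each vessel was first challenged with KCl, 40 mM final in the bath. Peptides were added cumulatively from 10−11 to 10−5 M. Each contraction was taken as a percentage of the KCl response, divided by the response to hU-II (10−7 M).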

The target of assay [2] is T2, Urotensin-2 receptor (Homo sapiens, UniProt Q9UKP6).
T2 sequence (Q9UKP6 whole entry): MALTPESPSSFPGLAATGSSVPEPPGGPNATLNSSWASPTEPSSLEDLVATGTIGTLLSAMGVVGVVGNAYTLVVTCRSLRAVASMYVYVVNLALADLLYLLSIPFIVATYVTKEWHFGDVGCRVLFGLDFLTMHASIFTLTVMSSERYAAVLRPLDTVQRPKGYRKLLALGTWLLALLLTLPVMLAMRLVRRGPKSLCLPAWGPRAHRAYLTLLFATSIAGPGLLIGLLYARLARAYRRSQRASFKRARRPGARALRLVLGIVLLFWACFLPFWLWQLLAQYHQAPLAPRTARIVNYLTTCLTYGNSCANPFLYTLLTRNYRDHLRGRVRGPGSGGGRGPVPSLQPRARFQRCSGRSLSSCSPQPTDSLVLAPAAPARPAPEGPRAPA
Briefly: Agonist activity at urotensin 2 receptor (unknown origin) expressed in HEK293 cells co-expressing Gq-polycistronic BRET biosensor assessed as induction of Gq activation measured for 5 mins by luminescence detection based BRET assay. It is filed as cell-based. A general note: BRET reads energy transfer from a luciferase to a nearby fluorophore.

Assay [3] addresses T2, Urotensin-2 receptor. Put plainly: Displacement of [125I]-URP or human [125I[-urotensin-2 from human urotensin 2 receptor expressed in HEK293 or CHOK1 cells after 2 hrs by gamma-counting assay. The format is cell-based. (In general: Displacement assays read how much labelled ligand stays bound in the presence of the test substance.)

`CC(C)[C@H](NC(=O)[C@@H]1CSSC[C@H](NC(=O)[C@H](C)N)C(=O)N(C)[C@@H](Cc2ccccc2)C(=O)N[C@@H](Cc2c[nH]c3ccccc23)C(=O)N[C@@H](CCCCN)C(=O)N[C@@H](Cc2ccc(O)cc2)C(=O)N1)C(=O)O`: the Activity in assay [1] stood at 51%. Also, at Urotensin-2 receptor [2], the EC50 was 105 nM. The molecule also gave a Ki at Urotensin-2 receptor [3] of 245 nM.

As for `CC(C)[C@H](NC(=O)[C@@H]1CSSC[C@H](NC(=O)[C@H](CC(=O)O)NC(=O)[C@@H]2CCCN2C(=O)[C@@H](NC(=O)[C@@H](N)CCC(=O)O)[C@@H](C)O)C(=O)N[C@@H](Cc2ccccc2)C(=O)N[C@@H](Cc2c[nH]c3ccccc23)C(=O)N(C)[C@@H](CCCCN)C(=O)N[C@@H](Cc2ccc(O)cc2)C(=O)N1)C(=O)O`, in assay [1], the Activity came out at 72%. This molecule also gave a Ki on Urotensin-2 receptor [3] of 2090 nM.

These data come from ChEMBL document CHEMBL4368906 (J Med Chem, 2019).
